Rows were chosen to be rich in hits. Some 5.2% of all compounds tested hit in one or more screens of this group.
M1 ag = agonists of M1 muscarinic receptor; hit rate 3% among 64,000; AID 626; CHO-M1 cells, Fluo-4 calcium fluorescence, agonist mode; stronger effect = higher value; B-score at 10 µM;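 active = fluorescence rise, raw or as B-score row- and column-corrected plate score, outside the 99.7% band of its plate's samples, either direction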
AP complement = orthogonal test for alternative complement pathway inhibitors. hit rate 0.08% among 62,000. Human serum alternative complement pathway, LPS-coated ELISA, C3 deposition; tested in compound mixtures. AID 1235. inhibition, % at 5 µM;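 active = inhibition above 30% in each of the two pooled mixtures holding the compound, so the lower value exceeds 30%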
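Medium: diluted human serum in Mg2+-EGTA GVB++. Assay system: human serum complement alternative pathway, C3 deposition onto LPS. Also added: Plate-bound LPS. Technique: Anti-C3 ELISA, OD 450 nm. Measure: percent inhibition. Incubation: 1 h at 37 °C. Dosing: 5 µM each compound, pools of ten, 50 µM per pool.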
E coli WT exp = E. coli BW25113 growth inhibition, expanded screen | OD600 absorbance | growth inhibition, % at 100 µM | hit rate 0.15% among 98,000 | AID 710;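 active = growth inhibition above about 50% at one test dose, limit read from the data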;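 note: growth measured after 20 h incubation at 37 °C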
Ecoli tolC = blocks growth of E. coli BW25113 tolC mutant. hit rate 2.2% among 65,000. growth inhibition, % at 10 µM (by protocol). OD615. AID 573;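 active = growth inhibition at or above a cutoff equal to the mean over every tested compound plus 3 SD, cut at about 60% in these data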;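 note: growth measured after 20 h incubation at 37 °C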
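Assay system: tolC-deleted E. coli BW25113. Medium: kanamycin-containing LB broth (50 µg/mL). Dosing: 10 µM final, single dose. Timing: bacterial growth with compound for 20 h at 37 °C. Detection: A615 absorbance measurement. Read-out basis: growth inhibition in percent.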
WNV protease inh = inhibitors of West Nile virus NS2B-NS3 protease | WNV NS2B-NS3 protease, fluorogenic substrate Ex360/Em465; stronger effect = lower value | z-score (no concentration beside the values) | AID 577 | P06935 | hit rate 0.18% among 65,000; in the data active = z-score below about -3
M1 antag = antagonists of rat M1 muscarinic receptor; hit rate 3.4% among 64,000; P08482; AID 628; B-score at 10 µM; CHO-M1 cells, Fluo-4 calcium, ACh EC80 antagonist mode; stronger effect = lower value;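 active = calcium fluorescence response, raw or row-and-column corrected B-score, differing from the plate sample mean either way at a set confidence level, mostly lower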
Target sequence (P08482 whole entry, looked up): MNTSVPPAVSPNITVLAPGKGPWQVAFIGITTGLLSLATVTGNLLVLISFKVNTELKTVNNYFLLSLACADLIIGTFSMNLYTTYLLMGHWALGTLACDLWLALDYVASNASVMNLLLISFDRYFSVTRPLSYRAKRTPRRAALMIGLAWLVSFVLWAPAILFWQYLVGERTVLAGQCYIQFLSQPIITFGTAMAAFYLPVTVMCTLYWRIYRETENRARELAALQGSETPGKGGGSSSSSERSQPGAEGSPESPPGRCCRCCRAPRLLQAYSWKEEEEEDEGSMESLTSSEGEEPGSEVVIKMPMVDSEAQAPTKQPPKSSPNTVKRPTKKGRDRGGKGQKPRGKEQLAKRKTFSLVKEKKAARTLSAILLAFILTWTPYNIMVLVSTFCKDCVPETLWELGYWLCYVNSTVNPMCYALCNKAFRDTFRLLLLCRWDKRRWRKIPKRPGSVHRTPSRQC
M1 antag confirm = confirmation of rat M1 muscarinic receptor antagonists. CHO-M1 cells, Fluo-4 calcium, ACh EC80 antagonism; stronger effect = lower value. calcium response (max-min fluorescence) at 10 µM. hit rate 43% among 1,700. AID 677. shares compounds with M1 antag;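 active = calcium response below the same-plate mean of wells given acetylcholine alone at its 80%-effect dose, minus 3 SD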
mGluR4 antag = selectivity test for M1 antagonists: human mGluR4 receptor; hit rate 0.9% among 1,700; CHO-mGluR4 calcium flux, Fluo-4 fluorescence, glutamate EC80; stronger effect = lower value; fluorescence response (max-min) at 10 µM; shares compounds with M1 antag;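 active = fluorescence response below the plate's average for near-maximal glutamate wells, less 3 SD of those wells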;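 note: raw unnormalized fluorescence span taken in the window right after glutamate addition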
Each line names hits and unclear results; the compound was inactive in the other large screens (follow-up assays come after a bar, where shown).

Cc1nc2ccccc2c2oc(C(=O)NCCN3CCCCC3C)cc12 (stereo not given)	M1 antag -3.4 | M1 antag confirm 354 | mGluR4 antag inactive
COCCN(CCOC)S(=O)(=O)c1ccc(C(=O)Nc2nnc(C)o2)cc1	none
Cn1c(-c2ccc(CN3CCCCC3)o2)nc2ccccc21	none
COc1ccc(S(=O)(=O)NC(CC(=O)N2CCc3ccccc32)c2ccco2)cc1 (stereo not given)	none (no result: M1 ag, M1 antag)
Cc1ccccc1CS(=O)(=O)Cc1ccc(C(=O)NCc2cccnc2)o1	none
CN1CCN(CCC(=O)N2c3ccccc3Sc3ccc(Cl)cc32)CC1	M1 antag -11 (no result: AP complement) | M1 antag confirm 268 | mGluR4 antag inactive
COc1ccc(-c2nnc3ccc(SCC(N)=O)nn23)cc1OC	none
CCN(CCCNC(=O)COc1cc(=O)n(C)c2ccccc12)c1cccc(C)c1	M1 antag -1.9 | M1 antag confirm inactive | mGluR4 antag inactive
Brc1ccc(-c2cnc3n2CCCC3)cc1	M1 antag -3 (no result: AP complement) | M1 antag confirm 288 | mGluR4 antag inactive
N#CCSc1nc2scc(-c3cccs3)c2c(=O)n1CCc1ccccc1	M1 antag -3.3 (no result: AP complement) | M1 antag confirm inactive | mGluR4 antag inactive
CCOC(=O)C1CCN(C(=O)c2cc3cc4cc(OC)ccc4nc3o2)CC1	M1 antag -3.2 | M1 antag confirm 432 | mGluR4 antag inactive
CN(C(=O)CSc1nc2ccccc2n1CCc1ccccc1)C1CCS(=O)(=O)C1 (stereo not given)	M1 antag -10 | M1 antag confirm inactive | mGluR4 antag inactive
C=CCOC(=O)COc1ccc2c(C)c(C)c(=O)oc2c1	M1 antag -2.61 | M1 antag confirm inactive | mGluR4 antag inactive
CCc1oc2ccccc2c1C(=O)CCN1CCCCC1	M1 antag -7.08 | M1 antag confirm 196 | mGluR4 antag inactive
CCOc1ccccc1NC1c2ccccc2C(=O)N1Cc1ccco1 (stereo not given)	M1 antag -0.86 | M1 antag confirm inactive | mGluR4 antag inactive
Cc1cc(N2CCN(c3nc(N4CCOCC4)nc4ccccc34)CC2)c2ccccc2n1	M1 antag -7.1 (no result: E coli WT exp) | M1 antag confirm 24 | mGluR4 antag inactive
CC(C)CC(c1nnnn1C(C)(C)C)N1CCN(C2CCCC2)CC1 (stereo not given)	M1 antag -4.4 | M1 antag confirm inactive | mGluR4 antag inactive
Cc1nc2ccccc2c(=O)n1NS(C)(=O)=O	none
CCOC(=O)N1CCN(C(=O)c2ccc3c(=O)n(CCC4=CCCCC4)c(=O)[nH]c3c2)CC1	M1 antag -6.8 | M1 antag confirm 191 | mGluR4 antag inactive
Cc1noc(C)c1C(=O)N1CCN(Cc2ccccc2)CC1	none (no result: M1 ag, AP complement, Ecoli tolC, WNV protease inh, M1 antag)
CCC(NC(C)C)C(O)c1ccc(O)c(O)c1 (stereo not given)	M1 antag -14.2 (no result: E coli WT exp) | M1 antag confirm inactive | mGluR4 antag inactive
COC(=O)CNC(=O)Cc1c(F)cccc1Cl	none
COC(=O)c1sc2ccccc2c1NC(=O)c1cccs1	M1 antag -1.4 | M1 antag confirm 642 | mGluR4 antag inactive
CCCC(=O)c1cc(F)c(N2CCOCC2)cc1C	none
Cc1ccc(C(=O)N2c3ccccc3N(Cc3ccccc3)C(=O)C2(C)C)cc1	none (no result: M1 ag, AP complement, Ecoli tolC, WNV protease inh, M1 antag)
Nc1ncc(Br)cc1S(=O)(=O)NCCC(=O)Nc1cccc(Cl)c1	none (no result: M1 ag, AP complement, Ecoli tolC, WNV protease inh, M1 antag)
O=C(Nc1ccc(Br)c(Cl)c1)C1CC1	M1 antag -6.2 | M1 antag confirm inactive | mGluR4 antag inactive
COc1ccc(N2CCN(C(=O)c3cn(C4CCCC4)c(=O)c4c3c3ccccc3n4C)CC2)cc1	none
O=C(CN1CCOCC1)N1CCN(S(=O)(=O)c2ccccc2)C1c1ccccc1 (stereo not given)	none
CCn1c(O)c(/C=N/N=C/c2ccccc2)c2ccc(C3=NNC(=O)CC3)cc21	none (no result: M1 ag, AP complement, Ecoli tolC, WNV protease inh, M1 antag)
N#CC1=C(N)Oc2cc(O)ccc2C1c1ccncc1 (stereo not given)	none
Nc1ncc(Br)cc1S(=O)(=O)NCCC(=O)N1CCN(c2ncccn2)CC1	M1 antag -2.9 | M1 antag confirm inactive | mGluR4 antag inactive
CCOC(=O)CN1C(=O)C(CC)Oc2ccc(Cl)cc21 (stereo not given)	M1 antag -3.6 | M1 antag confirm inactive | mGluR4 antag inactive
CN(C)CCOC(=O)C1(c2ccccc2)CCOCC1	M1 antag -3.2 | M1 antag confirm 362 | mGluR4 antag inactive
COc1ccccc1OC(=O)CN1C(=O)c2ccccc2C1=O	none (no result: M1 ag, AP complement, Ecoli tolC, WNV protease inh, M1 antag)
CCc1ccccc1NC1c2ccccc2C(=O)N1Cc1ccco1 (stereo not given)	M1 antag -2.2 | M1 antag confirm inactive | mGluR4 antag inactive
CC(C(=O)c1ccccc1)n1cnc2ccccc2c1=O (stereo not given)	M1 antag -10 | M1 antag confirm inactive | mGluR4 antag inactive
Cc1nc(NC(=O)CC(C)C)sc1-c1csc(Nc2ccc(Cl)cc2)n1	none (no result: M1 ag, AP complement, Ecoli tolC, WNV protease inh, M1 antag)
CCCCCC(=O)Nc1ccc(N2CCN(CC)CC2)c(Cl)c1	M1 antag -11 | M1 antag confirm 46 | mGluR4 antag inactive
Cc1ccc(S(=O)(=O)N2CCCCC2)cc1C(=O)Nc1ncn[nH]1	none
O=C(Nc1ccccc1Cl)c1cc(S(=O)(=O)N2CCCC(C(=O)O)C2)ccc1F (stereo not given)	M1 antag -3.5 | M1 antag confirm 529 | mGluR4 antag inactive
CCn1c(SCC(=O)Nc2c(C)n(C)n(-c3ccccc3)c2=O)nnc1-c1cccc(C)c1	M1 antag -1.9 | M1 antag confirm inactive | mGluR4 antag inactive
COCCNC(=O)C(c1cccs1)N(C(=O)Cn1nnc2ccccc21)c1cccc(C)c1 (stereo not given)	M1 antag -18.3 | M1 antag confirm inactive | mGluR4 antag inactive
COc1cccc(C2C(C(=O)c3cccs3)=C(O)C(=O)N2CCCn2ccnc2)c1OC (stereo not given)	none (no result: E coli WT exp)
Cc1nc2c(cnn2-c2ccccc2Cl)c(=O)n1-c1ccc(C(C)C)cc1	none (no result: M1 ag, AP complement, Ecoli tolC, WNV protease inh, M1 antag)
O=C(O)c1sccc1SCc1ccc(Cl)cc1Cl	none (no result: M1 ag, AP complement, Ecoli tolC, WNV protease inh, M1 antag)
COc1cccc(OC)c1C(=O)N1CCN(Cc2ccccc2C(F)(F)F)CC1	M1 antag -3 | M1 antag confirm inactive | mGluR4 antag inactive
COc1ccc(-c2cc(C(=O)N3CCN(c4ccccn4)CC3)c3ccccc3n2)cc1	none
CCOC(=O)C1CCCN(C(=O)Cc2ccc(C)cc2)C1 (stereo not given)	none (no result: M1 ag, AP complement, Ecoli tolC, WNV protease inh, M1 antag)
COC(=O)c1cc(Br)c(=O)n(CCc2ccc(O)cc2)c1	none (no result: M1 ag, AP complement, Ecoli tolC, WNV protease inh, M1 antag)
CCOC(=O)c1ccccc1NC1c2ccccc2C(=O)N1C1CCN(C(=O)OCC)CC1 (stereo not given)	M1 antag -1.6 | M1 antag confirm 384 | mGluR4 antag inactive

Source: PubChem
